Measurements gathered from unrelated publications.
Each line is one published result; the experiments were not run side by side.
Organism: Mycobacterium tuberculosis
Observed: microbial growth

| Structure (SMILES) | test | system | setting | MIC |
| --- | --- | --- | --- | --- |
| OCN(CO)c1nc(N(CO)CO)nc(N(CO)CO)n1 | – | H37RV | 7 days | 8 to 16 µg/mL |
| Cc1ccc(NC(=O)c2ccccc2)cc1Nc1nccn1-c1cc(NC2CCCC2)ncn1 | – | W4 | – | > 20 µM |
| C=C[C@@]1(C)CC[C@@H]2C(C)(C)c3cccc4[nH]c5c(c34)[C@@]2(O)[C@]1(C#N)[C@H]1O[C@H]1C5(C)C | – | H37RV | – | 11.3 µM |
| COC(=O)c1cc(-c2cccc(NC(=O)Nc3ccc(F)cc3)c2)on1 | – | ATCC27294 H37RV | 7 days | 0.5 µg/mL |
| Cc1ccc(-c2nc3ccc(C)cn3c2CC(=O)N(C)C)cc1 | – | H37RV | 5 days | 10 to 11 µM |
| C[C@@H]([C@H](N)C(=O)N[C@H](C(=O)O)[C@H]1O[C@@H](n2ccc(=O)[nH]c2=O)[C@H](O)[C@@H]1O)[C@H](O)c1ccc(O)cn1 | – | H37RV | 14 days | > 50 µg/mL |
| Cc1ccc(C)n1-c1ccc(-c2nnc(-c3ccccc3Cl)[nH]2)cc1 | broth dilution | H37RV | 21 days | 8 µg/mL |
| COC(=O)c1cc(-c2cccc(NC(=O)Nc3ccc(F)c(F)c3)c2)on1 | – | ATCC27294 H37RV | 7 days | 0.5 µg/mL |
| COc1nc2ccc(Br)cc2cc1[C@@H](c1ccccc1)[C@@](O)(CCN(C)C)c1cccc2ccccc12 | resazurin | H37RV | 14 days | 0.51 µM |
| COC(=O)c1cc(-c2cccc(NC(=S)Nc3cccc(Br)c3)c2)on1 | – | ATCC27294 H37RV | 7 days | 8 µg/mL |
| O=C1C(=NNc2nc(-c3ccccc3)cs2)C(N=Cc2ccccc2Cl)=NN1c1ccccc1 | resazurin | H37RV | 5 days | 51.5 µM |
| Cc1ccn2c(C(=O)NCc3cccc(S(F)(F)(F)(F)F)c3)c(C)nc2c1 | – | H37RV | 5 days | 0.65 µM |
| COC(=O)c1cc(-c2cccc(NC(=S)Nc3ccc(OC)cc3)c2)on1 | – | ATCC27294 H37RV | 7 days | 2 µg/mL |
| Cc1cn2c(C(=O)NCc3ccc(S(F)(F)(F)(F)F)cc3)c(C)nc2s1 | resazurin | H37RV | – | 0.078 µM |
| NC(=O)c1cnccn1 | resazurin | H37RV | – | 3.12 µg/mL |
| O=c1nc(N2CCN(CC3CCCCC3)CC2)sc2c([N+](=O)[O-])cc(C(F)(F)F)cc12 | resazurin | H37RV | – | 0.002 µM |
| NNC(=O)c1ccncc1 | resazurin | H37RV | – | 0.8 µM |
| Cc1c(Cc2ccc(Cl)cc2)c(=O)n2c([nH]c3ccccc32)c1C#N | broth dilution | H37RV | – | 1 µg/mL |
| N#Cc1cc(C(F)(F)F)cc2c(=O)nc(N3CCN(CC4CCC4)CC3)sc12 | resazurin | H37RV | – | > 2 µM |
| O=C(CCNS(=O)(=O)c1ccccc1[N+](=O)[O-])N1CCN(C(c2ccc(F)cc2)c2ccc(F)cc2)CC1 | – | ATCC27294 H37RV | – | > 25 µg/mL |
| CCCCCCC/C=C\[C@H](O)C#CC#C[C@@H](O)CC | resazurin | ATCC27294 H37RV | 7 days | 50.2 µg/mL |
| O=C1C(=NNc2nc(-c3ccccc3)cs2)C(N=Cc2ccc(Cl)cc2)=NN1c1ccccc1 | resazurin | H37RV | – | 25 µg/mL |
| CC(C)(C)C1CCC2(CC1)SCC(=O)N2NC(=O)c1[nH]c2ccc(Cl)cc2c1-c1ccccc1 (stereo not drawn) | – | ATCC27294 H37RV | – | 16 µM |
| COC1C(O)C(n2ccc(=O)[nH]c2=O)OC1C(OC1OC(C(=O)NC2CCCCNC2=O)=CC(O)C1O)C(N)=O (stereo not drawn) | resazurin | H37RV | – | 12.5 µg/mL |
| CC[C@@H](CO)NCCN[C@@H](CC)CO | – | ATCC27294 H37RV | 7 days | 1 µg/mL |
| CO[C@H]1/C=C/O[C@@]2(C)Oc3c(C)c(O)c4c(O)c(c(/C=N/N5CCN(C)CC5)c(O)c4c3C2=O)NC(=O)/C(C)=C\C=C\[C@H](C)[C@H](O)[C@@H](C)[C@@H](O)[C@@H](C)[C@H](OC(C)=O)[C@@H]1C | – | H37RV | – | 0.05 µg/mL |

| Structure (SMILES) | test | system | setting | MIC |
| --- | --- | --- | --- | --- |
| CCc1nc2ccc(Cl)cn2c1C(=O)NCc1cccc(S(F)(F)(F)(F)F)c1 | – | H37RV | 5 days | 0.28 µM |
| C[C@H]1O[C@H](O[C@H]2CC[C@H](n3ccc(NC(=O)c4ccc(NC(=O)[C@@](C)(N)CO)cc4)nc3=O)O[C@@H]2C)[C@H](O)[C@@H](O)[C@@H]1N(C)C | – | H37RA | – | 0.8 µM |
| CC1=NN(CNc2ccccn2)C(=O)C1=NNn1c(-c2ccccc2)nc2ccccc2c1=O | resazurin | H37RV | – | 110 µM |
| CO[C@H]1/C=C/O[C@@]2(C)Oc3c(C)c(O)c4c(O)c(c(/C=N/N5CCN(C)CC5)c(O)c4c3C2=O)NC(=O)/C(C)=C\C=C\[C@H](C)[C@H](O)[C@@H](C)[C@@H](O)[C@@H](C)[C@H](OC(C)=O)[C@@H]1C | resazurin | H37RV | 7 days | 0.061 µM |
| O=C1COCCN1c1ccc(CO[C@@H]2COc3nc([N+](=O)[O-])cn3C2)cc1F | – | H37RV | – | 0.4 to 0.8 µg/mL |
| O=C1C(=NNc2nc(-c3ccccc3)cs2)C(N=Cc2ccc([N+](=O)[O-])cc2)=NN1c1ccccc1 | resazurin | H37RV | – | 25 µg/mL |
| CN[C@H](CC(C)C)C(=O)N[C@H]1C(=O)N[C@@H](CC(N)=O)C(=O)N[C@H]2C(=O)N[C@H]3C(=O)N[C@H](C(=O)N[C@H](C(=O)O)c4cc(O)cc(O)c4-c4cc3ccc4O)[C@H](O)c3ccc(c(Cl)c3)Oc3cc2cc(c3O[C@@H]2O[C@H](CO)[C@@H](O)[C@H](O)[C@H]2O[C@H]2C[C@](C)(N)[C@H](O)[C@H](C)O2)Oc2ccc(cc2Cl)[C@H]1O | resazurin | H37RA | 14 days | 65 µg/mL |
| O=C1C(=NNc2nc(-c3ccccc3)cs2)C(N=Cc2ccc(O)cc2O)=NN1c1ccccc1 | resazurin | H37RV | – | 6.25 µg/mL |
| [H]/N=C(/N)N[C@H]1[C@H](O)[C@@H](O)[C@H](O[C@@H]2O[C@@H](C)[C@](O)(C=O)[C@H]2O[C@@H]2O[C@@H](CO)[C@H](O)[C@@H](O)[C@@H]2NC)[C@@H](N/C(N)=N\[H])[C@@H]1O | – | H37RV | – | 1.1 µg/mL |
| CC[C@@H](CO)NCCN[C@@H](CC)CO | resazurin | H37RA | 14 days | 1 µg/mL |
| Nc1ccc(C(=O)O)c(O)c1 | broth dilution | H37RV | – | 0.125 µg/mL |
| COC(=O)c1cc(-c2cccc(NC(=O)Nc3ccccc3)c2)on1 | – | ATCC27294 H37RV | 7 days | 4 µg/mL |
| Cc1cc(=O)[nH]n1C(=O)c1ccc(-n2c(C)ccc2C)cc1 | broth dilution | H37RV | 21 days | 2 µg/mL |
| CC1CCC2(CC1)SC(C)C(=O)N2NC(=O)c1[nH]c2ccc(Cl)cc2c1-c1ccccc1 (stereo not drawn) | – | ATCC27294 H37RV | – | 1000 µM |
| CO[C@H]1/C=C/O[C@@]2(C)Oc3c(C)c(O)c4c(O)c(c(/C=N/N5CCN(C)CC5)c(O)c4c3C2=O)NC(=O)/C(C)=C\C=C\[C@H](C)[C@H](O)[C@@H](C)[C@@H](O)[C@@H](C)[C@H](OC(C)=O)[C@@H]1C | – | ATCC27294 H37RV | 8 days | 0.06 µg/mL |
| COC(=O)c1cc(-c2cccc(NC(=S)Nc3ccccc3)c2)on1 | – | ATCC27294 H37RV | 7 days | 2 µg/mL |
| CO[C@H]1/C=C/O[C@@]2(C)Oc3c(C)c(O)c4c(O)c(c(/C=N/N5CCN(C)CC5)c(O)c4c3C2=O)NC(=O)/C(C)=C\C=C\[C@H](C)[C@H](O)[C@@H](C)[C@@H](O)[C@@H](C)[C@H](OC(C)=O)[C@@H]1C | resazurin | H37RA | 14 days | 0.06 µg/mL |
| Cc1ccc(C)n1-c1ccc(-c2nnc(-c3ccc(O)cc3)[nH]2)cc1 | broth dilution | H37RV | 21 days | 16 µg/mL |
| Cc1c(Cc2ccccc2Cl)c(=O)n2c([nH]c3ccccc32)c1C#N | broth dilution | H37RV | – | > 128 µg/mL |
| CCCCCCC/C=C\C(O)C#CC#CC(=O)CCOC (stereo not drawn) | resazurin | ATCC27294 H37RV | 7 days | > 60 µg/mL |
| COC(=O)c1cc(-c2cccc(NC(=O)Nc3cccc(F)c3)c2)on1 | – | ATCC27294 H37RV | 7 days | 2 µg/mL |
| CC1CCC2(CC1)SCC(=O)N2NC(=O)c1[nH]c2ccc(Cl)cc2c1-c1ccccc1 (stereo not drawn) | – | ATCC27294 H37RV | – | 31 µM |
| O=C(c1cc2c(F)cc(F)cc2[nH]1)N1CCN(C(=O)C23CC4CC(CC(C4)C2)C3)CC1 | resazurin | H37RV | – | > 75 µM |
| O=C(NN1C(=O)CSC12CCCCC2)c1[nH]c2ccc(Cl)cc2c1-c1ccccc1 | – | ATCC27294 H37RV | – | 16 µM |
| O=C(C1CCCN(S(=O)(=O)c2ccccc2[N+](=O)[O-])C1)N1CCN(C(c2ccc(F)cc2)c2ccc(F)cc2)CC1 (stereo not drawn) | – | ATCC27294 H37RV | – | > 25 µg/mL |
